In PMC3923119 (Osteoporosis International, 2013):
Like-named read-outs stand apart in the source and are kept apart here.

What was measured:
[1] = tested on: postmenopausal women with osteoporosis; experiment: Adverse events; format: in vivo, human; settings: 56.5 μg once weekly for 24 weeks
Summary of the method: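 Japanese postmenopausal women with osteoporosis, aged 60–79, at four centres. Test compound (PTH peptide) 56.5 μg given s.c. weekly for 24 weeks, with daily calcium 610 mg, vitamin D 400 IU and magnesium 30 mg. Physicians recorded adverse events and classified them by MedDRA 12.0 system organ class.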

[2] = tested on: postmenopausal women with osteoporosis; experiment: Changes in calcium metabolism; format: in vivo, human
Summary of the method: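 Weekly s.c. 56.5 μg test compound for 24 weeks, in osteoporotic women aged 60–79 on calcium/vitamin D/magnesium supplements. Blood was drawn in weeks 0, 4, 12 and 24, with 0 h sampling at 0800 before dosing and further samples over 24 h. Corrected serum Ca and intact PTH (electrochemiluminescence immunoassay) are given as means±SE versus 0 h or week 0, paired t test.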

[3] = daily teriparatide, cited from earlier work
[4] = tested on: postmenopausal women with osteoporosis; experiment: Changes in bone turnover markers; format: in vivo, human
Summary of the method: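 Women aged 60–79 received 56.5 μg test compound s.c. weekly for 24 weeks. In weeks 0, 4, 12 and 24, dosing followed 0 h sampling at 0800, with serum/urine taken at 0, 2, 4, 6, 8, 12 and 24 h. Osteocalcin was measured by IRMA, P1NP by RIA, urinary NTX by ELISA, plus urinary DPD. Read-outs were mean (±SE) percent change from 0 h or week 0, paired t test.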

[5] = cited from earlier work
[6] = tested on: healthy postmenopausal women; settings: day 7 after single injection of 56.5 μg; cited from earlier work
[7] = after 24 weeks, 56.5 μg once weekly
[8] = at 4 weeks, 56.5 μg once weekly, mean percent change, significant

Structure (SMILES): CC[C@H](C)[C@H](NC(=O)[C@H](CCC(=O)O)NC(=O)[C@H](CO)NC(=O)[C@@H](NC(=O)[C@@H](N)CO)C(C)C)C(=O)N[C@@H](CCC(N)=O)C(=O)N[C@@H](CC(C)C)C(=O)N[C@@H](CCSC)C(=O)N[C@@H](Cc1cnc[nH]1)C(=O)N[C@@H](CC(N)=O)C(=O)N[C@@H](CC(C)C)C(=O)NCC(=O)N[C@@H](CCCCN)C(=O)N[C@@H](Cc1cnc[nH]1)C(=O)N[C@@H](CC(C)C)C(=O)N[C@@H](CC(N)=O)C(=O)N[C@@H](CO)C(=O)N[C@@H](CCSC)C(=O)N[C@@H](CCC(=O)O)C(=O)N[C@@H](CCCN=C(N)N)C(=O)N[C@H](C(=O)N[C@@H](CCC(=O)O)C(=O)N[C@@H](Cc1c[nH]c2ccccc12)C(=O)N[C@@H](CC(C)C)C(=O)N[C@@H](CCCN=C(N)N)C(=O)N[C@@H](CCCCN)C(=O)N[C@@H](CCCCN)C(=O)N[C@@H](CC(C)C)C(=O)N[C@@H](CCC(N)=O)C(=O)N[C@@H](CC(=O)O)C(=O)N[C@H](C(=O)N[C@@H](Cc1cnc[nH]1)C(=O)N[C@@H](CC(N)=O)C(=O)N[C@@H](Cc1ccccc1)C(=O)O)C(C)C)C(C)C [teriparatide, Human parathyroid hormone (PTH) 1–34]
- Hypercalcemia [1]: not observed
- serious AEs ([1]; 28 subjects): No serious AEs were observed
- serum corrected Ca level during the 24 week dosage period ([2]; 0 h values at 4 and 24 weeks versus 0 weeks, 56.5 μg once weekly, paired t test): decreased significantly
- intact PTH level during the dosage period of 24 weeks ([2]; 0 h values at 12 and 24 weeks versus 0 weeks, 56.5 μg once weekly, paired t test): decreased significantly
- serum intact PTH minimum concentration ([2]; at 2 or 6 h after 56.5 μg injection, range of means over data collection weeks): 25.6 to 28.3 pg/mL
- bone formation marker increase ([3]; after 1 month): 105%
- bone formation marker (serum PINP) increase ([3]; after 6 months): 218%
- bone resorption marker (urinary NTX) increase ([3]; after 6 months): 58%
- serum P1NP change after 24 weeks [4, 7]: did not increase significantly
- serum osteocalcin change after 24 weeks [4, 7]: increased significantly
- urinary DPD maximum value, 24 h percent change from 0 h ([4]; at 2 or 4 h after 56.5 μg injection, range of means over data collection weeks): 29.5 to 31.6%
- urinary NTX maximum value, 24 h percent change from 0 h ([4]; at 4 or 6 h after 56.5 μg injection, range of means over data collection weeks): 41.2 to 67.4%
- urinary DPD decrease from baseline (0 h values) ([4]; at 4 weeks, 56.5 μg once weekly, mean percent change): 17.8%
- serum P1NP increase from baseline (0 h values) [4, 8]: 19.9%
- serum osteocalcin increase from baseline (0 h values) [4, 8]: 26.8%
- urinary NTX decrease from baseline (0 h values) [4, 8]: 14.8%
- serum P1NP minimum value, 24 h percent change from 0 h ([4]; at 6 h after 56.5 μg injection, range of means over data collection weeks): −15.1 to −22.3%
- relative risk reduction in vertebral fractures ([5]; daily teriparatide): 65%
- relative risk of non-vertebral fragility fracture ([5]; once-weekly teriparatide injection, 95 % CI, 0.24–1.84, p = 0.43): 0.67
- relative risk reduction in vertebral fractures ([5]; once-weekly teriparatide): 80%
- NTX decrease [6]: 10%
- P1NP increase [6]: 10%
- osteocalcin increase [6]: 5%
